Results: ChEMBL document CHEMBL1687778, “Genetic determinants involved in the susceptibility of Pseudomonas aeruginosa to beta-lactam antibiotics” (2010)
≈ marks a conversion by molar mass, not a printed value.

What was measured:
Format in all cases: functional
Pseudomonas aeruginosa [1] = test: Antimicrobial activity against Pseudomonas aeruginosa PA14 PA0667 harboring mutation in putative metallopeptidase by Etest method
In short: (§1)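 Overnight LB cultures (37°C) diluted in sterile 0.85% NaCl to about 1 × 10^7 CFU/ml. 100 µl spread on Mueller-Hinton agar, one Etest strip per plate, 18 h at 37°C. Ceftazidime, imipenem and meropenem tested. Wild-type PA14 plate included in each set. Each mutant verified in triplicate.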

Pseudomonas aeruginosa [2] = test: Antimicrobial activity against Pseudomonas aeruginosa PA14 PA0479 harboring mutation in putative transcriptional regulator, LysR family by Etest method; in short: as §1
Pseudomonas aeruginosa [3] = test: Antimicrobial activity against wild type Pseudomonas aeruginosa PA14 by Etest method
In short: (§2)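 Etest MIC. Overnight LB cultures at 37°C were diluted in sterile 0.85% NaCl to about 1 × 10^7 CFU/ml. 100 µl was spread on Mueller-Hinton agar, one strip was placed per plate, and plates were incubated at 37°C for 18 h. Equal cell numbers were seeded per plate, and results were verified in triplicate. PA14 wild type was included in each set as a susceptibility control.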

Pseudomonas aeruginosa [4] = test: Antimicrobial activity against Pseudomonas aeruginosa PA14 PA0807 harboring ampDh3 mutant gene by Etest method; in short: as §1
Pseudomonas aeruginosa [5] = test: Antimicrobial activity against Pseudomonas aeruginosa PA14 PA1348 harboring mutation in conserved hypothetical protein by Etest method; in short: as §1
Pseudomonas aeruginosa [6] = test: Antimicrobial activity against Pseudomonas aeruginosa PA14 PA14_15600 harboring mutation in conserved hypothetical protein by Etest method; in short: as §1
Pseudomonas aeruginosa [7] = test: Antimicrobial activity against Pseudomonas aeruginosa PA14 PA14_23420 harboring mutation in putative zinc-binding dehydrogenase by Etest method; in short: as §1
Pseudomonas aeruginosa [8] = test: Antimicrobial activity against Pseudomonas aeruginosa PA14 PA14_06490 harboring mutation in hypothetical protein by Etest method; in short: as §1
Pseudomonas aeruginosa [9] = test: Antimicrobial activity against Pseudomonas aeruginosa PA14 PA1553 harboring mutation in putative cytochrome c oxidase, cbb3 type, subunit II by Etest method; in short: as §1
Pseudomonas aeruginosa [10] = test: Antimicrobial activity against Pseudomonas aeruginosa PA14 PA2487 harboring mutation in hypothetical protein by Etest method; in short: as §1
Pseudomonas aeruginosa [11] = test: Antimicrobial activity against Pseudomonas aeruginosa PA14 PA2621 harboring clpS mutant gene by Etest method; in short: as §1
Pseudomonas aeruginosa [12] = test: Antimicrobial activity against Pseudomonas aeruginosa PA14 PA2797 harboring mutation in putative anti-anti-sigma factor by Etest method; in short: as §1
Pseudomonas aeruginosa [13] = test: Antimicrobial activity against Pseudomonas aeruginosa PA14 PA3141 harboring wbpM mutant gene by Etest method; in short: as §1
Pseudomonas aeruginosa [14] = test: Antimicrobial activity against Pseudomonas aeruginosa PA14 PA3247 harboring mutation in putative aspartyl aminopeptidase by Etest method; in short: as §1
Pseudomonas aeruginosa [15] = test: Antimicrobial activity against Pseudomonas aeruginosa PA14 PA3259 harboring mutation in conserved hypothetical protein by Etest method; in short: as §2
Pseudomonas aeruginosa [16] = test: Antimicrobial activity against Pseudomonas aeruginosa PA14 PA3589 harboring mutation in acetyl-coenzyme A (CoA) acetyltransferase (thiolase) by Etest method; in short: as §2
Pseudomonas aeruginosa [17] = test: Antimicrobial activity against Pseudomonas aeruginosa PA14 PA3667 harboring mutation in putative cysteine sulfinate desulfinase by Etest method; in short: as §2
Pseudomonas aeruginosa [18] = test: Antimicrobial activity against Pseudomonas aeruginosa PA14 PA3704 harboring wspE mutant gene by Etest method; in short: as §2
Pseudomonas aeruginosa [19] = test: Antimicrobial activity against Pseudomonas aeruginosa PA14 PA4402 harboring argJ mutant gene by Etest method; in short: as §2
Pseudomonas aeruginosa [20] = test: Antimicrobial activity against Pseudomonas aeruginosa PA14 PA4527 harboring pilC mutant gene by Etest method; in short: as §2
Pseudomonas aeruginosa [21] = test: Antimicrobial activity against Pseudomonas aeruginosa PA14 PA4550 harboring fimU mutant gene by Etest method; in short: as §2
Pseudomonas aeruginosa [22] = test: Antimicrobial activity against Pseudomonas aeruginosa PA14 PA4946 harboring mutL mutant gene by Etest method; in short: as §2
Pseudomonas aeruginosa [23] = test: Antimicrobial activity against Pseudomonas aeruginosa PA14 PA5002 harboring mutation in hypothetical protein by Etest method; in short: as §2
Pseudomonas aeruginosa [24] = test: Antimicrobial activity against Pseudomonas aeruginosa PA14 PA5005 harboring mutation in putative carbamoyltransferase by Etest method; in short: as §2
Pseudomonas aeruginosa [25] = test: Antimicrobial activity against Pseudomonas aeruginosa PA14 PA5443 harboring uvrD mutant gene by Etest method; in short: as §2
Pseudomonas aeruginosa [26] = test: Antimicrobial activity against Pseudomonas aeruginosa PA14 PA0011 harboring mutation in putative 2-OH-lauroyltransferase by Etest method; in short: as §1
Pseudomonas aeruginosa [27] = test: Antimicrobial activity against Pseudomonas aeruginosa PA14 PA0401 harboring mutation in Noncatalytic dihydroorotase-like protein by Etest method; in short: as §1
Pseudomonas aeruginosa [28] = test: Antimicrobial activity against Pseudomonas aeruginosa PA14 PA0420 harboring bioA mutant gene by Etest method; in short: as §1
Pseudomonas aeruginosa [29] = test: Antimicrobial activity against Pseudomonas aeruginosa PA14 PA0503 harboring mutation in Putative biotin synthesis protein BioC by Etest method; in short: as §1
Pseudomonas aeruginosa [30] = test: Antimicrobial activity against Pseudomonas aeruginosa PA14 PA0766 harboring mucD mutant gene by Etest method; in short: as §1
Pseudomonas aeruginosa [31] = test: Antimicrobial activity against Pseudomonas aeruginosa PA14 PA0770 harboring rnc mutant gene by Etest method; in short: as §1
Pseudomonas aeruginosa [32] = test: Antimicrobial activity against Pseudomonas aeruginosa PA14 PA14_07490/07510 harboring mutation in intergenic region by Etest method; in short: as §1
Pseudomonas aeruginosa [33] = test: Antimicrobial activity against Pseudomonas aeruginosa PA14 PA14_59780 harboring rcsC mutant gene by Etest method; in short: as §1
Pseudomonas aeruginosa [34] = test: Antimicrobial activity against Pseudomonas aeruginosa PA14 PA2128 harboring cupA1 mutant gene by Etest method; in short: as §1
Pseudomonas aeruginosa [35] = test: Antimicrobial activity against Pseudomonas aeruginosa PA14 PA2963 harboring mutation in putative aminodeoxychorismate lyase by Etest method; in short: as §1
Pseudomonas aeruginosa [36] = test: Antimicrobial activity against Pseudomonas aeruginosa PA14 PA2970 harboring rpmF mutant gene by Etest method; in short: as §1
Pseudomonas aeruginosa [37] = test: Antimicrobial activity against Pseudomonas aeruginosa PA14 PA3050 harboring pyrD mutant gene by Etest method; in short: as §1
Pseudomonas aeruginosa [38] = test: Antimicrobial activity against Pseudomonas aeruginosa PA14 PA3262 harboring fklB mutant gene by Etest method; in short: as §2
Pseudomonas aeruginosa [39] = test: Antimicrobial activity against Pseudomonas aeruginosa PA14 PA3433 harboring mutation in putative transcriptional regulator, LysR family by Etest method; in short: as §2
Pseudomonas aeruginosa [40] = test: Antimicrobial activity against Pseudomonas aeruginosa PA14 PA4005 harboring mutation in conserved hypothetical protein by Etest method; in short: as §2
Pseudomonas aeruginosa [41] = test: Antimicrobial activity against Pseudomonas aeruginosa PA14 PA4745 harboring nusA mutant gene by Etest method; in short: as §2
Pseudomonas aeruginosa [42] = test: Antimicrobial activity against Pseudomonas aeruginosa PA14 PA4753 harboring mutation in putative RNA-binding protein by Etest method; in short: as §2
Pseudomonas aeruginosa [43] = test: Antimicrobial activity against Pseudomonas aeruginosa PA14 PA5130 harboring mutation in putative rhodanese-like domain protein by Etest method; in short: as §2
Pseudomonas aeruginosa [44] = test: Antimicrobial activity against Pseudomonas aeruginosa PA14 PA5174 harboring mutation in putative beta-ketoacyl synthase by Etest method; in short: as §2
Pseudomonas aeruginosa [45] = test: Antimicrobial activity against Pseudomonas aeruginosa PA14 PA5288 harboring glnK mutant gene by Etest method; in short: as §2
Pseudomonas aeruginosa [46] = test: Antimicrobial activity against Pseudomonas aeruginosa PA14 PA5366 harboring pstB mutant gene by Etest method; in short: as §2
Pseudomonas aeruginosa [47] = test: Antimicrobial activity against Pseudomonas aeruginosa PA14 PA14_23430 harboring mutation in putative heparinase by Etest method; in short: as §1

Structure (SMILES): C[C@@H](O)[C@H]1C(=O)N2C(C(=O)O)=C(SCCNC=N)C[C@H]12 [IMIPENEM ANHYDROUS]
- MIC (Pseudomonas aeruginosa [1]): 0.5 µg/mL (≈ 1.67 µM)
- MIC (Pseudomonas aeruginosa [2]): 1 µg/mL (≈ 3.34 µM)
- MIC (Pseudomonas aeruginosa [3]): 0.5 µg/mL (≈ 1.67 µM)
- MIC (Pseudomonas aeruginosa [4]): 1 µg/mL (≈ 3.34 µM)
- MIC (Pseudomonas aeruginosa [5]): 0.5 µg/mL (≈ 1.67 µM)
- MIC (Pseudomonas aeruginosa [6]): 0.5 µg/mL (≈ 1.67 µM)
- MIC (Pseudomonas aeruginosa [7]): 0.38 µg/mL (≈ 1.27 µM)
- MIC (Pseudomonas aeruginosa [8]): 0.38 µg/mL (≈ 1.27 µM)
- MIC (Pseudomonas aeruginosa [9]): 1 µg/mL (≈ 3.34 µM)
- MIC (Pseudomonas aeruginosa [10]): 0.5 µg/mL (≈ 1.67 µM)
- MIC (Pseudomonas aeruginosa [11]): 0.38 µg/mL (≈ 1.27 µM)
- MIC (Pseudomonas aeruginosa [12]): 0.5 µg/mL (≈ 1.67 µM)
- MIC (Pseudomonas aeruginosa [13]): 0.5 µg/mL (≈ 1.67 µM)
- MIC (Pseudomonas aeruginosa [14]): 0.38 µg/mL (≈ 1.27 µM)
- MIC (Pseudomonas aeruginosa [15]): 0.5 µg/mL (≈ 1.67 µM)
- MIC (Pseudomonas aeruginosa [16]): 0.5 µg/mL (≈ 1.67 µM)
- MIC (Pseudomonas aeruginosa [17]): 0.75 µg/mL (≈ 2.51 µM)
- MIC (Pseudomonas aeruginosa [18]): 0.5 µg/mL (≈ 1.67 µM)
- MIC (Pseudomonas aeruginosa [19]): 0.38 µg/mL (≈ 1.27 µM)
- MIC (Pseudomonas aeruginosa [20]): 0.38 µg/mL (≈ 1.27 µM)
- MIC (Pseudomonas aeruginosa [21]): 0.5 µg/mL (≈ 1.67 µM)
- MIC (Pseudomonas aeruginosa [22]): 0.38 µg/mL (≈ 1.27 µM)
- MIC (Pseudomonas aeruginosa [23]): 0.38 µg/mL (≈ 1.27 µM)
- MIC (Pseudomonas aeruginosa [24]): 0.25 µg/mL (≈ 0.835 µM)
- MIC (Pseudomonas aeruginosa [25]): 0.5 µg/mL (≈ 1.67 µM)
- MIC (Pseudomonas aeruginosa [26]): 0.38 µg/mL (≈ 1.27 µM)
- MIC (Pseudomonas aeruginosa [27]): 0.38 µg/mL (≈ 1.27 µM)
- MIC (Pseudomonas aeruginosa [28]): 0.125 µg/mL (≈ 0.418 µM)
- MIC (Pseudomonas aeruginosa [29]): 0.19 µg/mL (≈ 0.635 µM)
- MIC (Pseudomonas aeruginosa [30]): 0.25 µg/mL (≈ 0.835 µM)
- MIC (Pseudomonas aeruginosa [31]): 0.75 µg/mL (≈ 2.51 µM)
- MIC (Pseudomonas aeruginosa [32]): 0.5 µg/mL (≈ 1.67 µM)
- MIC (Pseudomonas aeruginosa [33]): 0.5 µg/mL (≈ 1.67 µM)
- MIC (Pseudomonas aeruginosa [34]): 0.38 µg/mL (≈ 1.27 µM)
- MIC (Pseudomonas aeruginosa [35]): 0.25 µg/mL (≈ 0.835 µM)
- MIC (Pseudomonas aeruginosa [36]): 0.5 µg/mL (≈ 1.67 µM)
- MIC (Pseudomonas aeruginosa [37]): 0.25 µg/mL (≈ 0.835 µM)
- MIC (Pseudomonas aeruginosa [38]): 0.25 µg/mL (≈ 0.835 µM)
- MIC (Pseudomonas aeruginosa [39]): 0.19 µg/mL (≈ 0.635 µM)
- MIC (Pseudomonas aeruginosa [40]): 0.064 µg/mL (≈ 0.214 µM)
- MIC (Pseudomonas aeruginosa [41]): 0.25 µg/mL (≈ 0.835 µM)
- MIC (Pseudomonas aeruginosa [42]): 0.5 µg/mL (≈ 1.67 µM)
- MIC (Pseudomonas aeruginosa [43]): 0.19 µg/mL (≈ 0.635 µM)
- MIC (Pseudomonas aeruginosa [44]): 0.125 µg/mL (≈ 0.418 µM)
- MIC (Pseudomonas aeruginosa [45]): 0.25 µg/mL (≈ 0.835 µM)
- MIC (Pseudomonas aeruginosa [46]): 0.25 µg/mL (≈ 0.835 µM)
- MIC (Pseudomonas aeruginosa [47]): 0.38 µg/mL (≈ 1.27 µM)
